This is an account of results in ChEMBL document CHEMBL3593222, “6-Phenoxy-2-phenylbenzoxazoles, novel inhibitors of receptor for advanced glycation end products (RAGE)” (Bioorg Med Chem, 2015).

Series [1] can be described thus: (§1) Cytotoxicity against mouse HT22 cells assessed as cell viability at 10 uM after 18 hrs by MTT assay. It is filed as cell-based, HT-22. As to conditions: HT22 cells, read-out: Activity. The method, boiled down: (§2)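 HT22 cells were grown in DMEM with 10% FBS and penicillin/streptomycin at 37 °C in 5% CO2, and seeded at 5000 cells/well. Next day they were exposed to 10 µM compound for 18 h. MTT was then added for 3 h, formazan dissolved in acidic 2-propanol, and OD read at 570 nm. Viability is blank-corrected absorbance relative to control. Run in triplicate.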

The nature of series [2]: Solubility of the compound in water. It counts as physicochemical. As to conditions: buffer.
The target in series [3] is Advanced glycosylation end product-specific receptor (Homo sapiens) (UniProt Q15109). Kind of series: Inhibition of human RAGE-amyloid beta-42 interaction at 4 uM preincubated for 30 mins measured after 1 hr by FRET assay relative to control. The method in brief:
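Biotinylated human RAGE (2.5 µg) was premixed with 200 ng Cy3-streptavidin in PBS for 30 min at rt. Aβ42-FITC (50 µL of 40 nM) and compound (50 µL of 4 µM) were then added, in 200 µL final volume with 0.1% DMSO. Fluorescence was read 1 h later. FRET efficiency was computed from donor emission with and without acceptor, and percent inhibition was taken against vehicle. Triplicate.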

In series [4] the test system is HT-22. Kind of series: Neuroprotective activity in mouse HT22 cells assessed as inhibition of amyloid beta-induced cytotoxicity by measuring cell viability at 10 uM after 18 hrs by MTT assay. It counts as functional. As to conditions: HT-22, 18 h. The method in brief: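 Aβ peptide was pretreated in HFIP, dried to a film, redissolved in DMSO, and aggregated at 200 µM in PBS for 24 h at 4 °C. HT22 cells (5000/well) were exposed the next day to 2 µM aggregated Aβ plus 10 µM compound for 18 h. Viability was read by MTT at 570 nm, and percent inhibition was calculated against Aβ with vehicle. Triplicate.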

Series [5] deals with Mus musculus. In words: Antialzheimer activity in APPsw/PS1 transgenic mouse assessed as reduction of total amyloid beta 1-42 level in brain homogenates at 50 mg/kg, po administered every 2 days for 4 weeks by ELISA.
Series [6] concerns Mus musculus. Kind of series: Antialzheimer activity in APPsw/PS1 transgenic mouse assessed as reduction of total amyloid beta 1-40 level in brain homogenates at 50 mg/kg, po administered every 2 days for 4 weeks by ELISA.
The subject of series [7] is HT-22. Described as §1. It is filed as cell-based. As to conditions: ht-22, 18 h, 10 µM. The method, boiled down:
as §2

For series [8], the system named is Mus musculus. Kind of series: Antialzheimer activity in APPsw/PS1 transgenic mouse assessed as reduction of total amyloid beta 1-42 level in brain homogenates at 50 mg/kg, po administered every 2 days for 4 weeks by ELISA. It is filed as functional, organism-based. The method, boiled down: (§3)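 Male APPsw/PS1 mice, 34 weeks old (n = 4–5), dosed by gavage at 50 mg/kg every 2 days for 4 weeks. Total Aβ1–40 and Aβ1–42 were measured by ELISA kit. Results given as mean ± SD.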

Series [9] relates to Mus musculus. In words: Antialzheimer activity in APPsw/PS1 transgenic mouse assessed as reduction of total amyloid beta 1-40 level in brain homogenates at 50 mg/kg, po administered every 2 days for 4 weeks by ELISA. It is filed as functional, organism-based. The method in brief: as §3
For series [10], the system named is Mus musculus. Kind of series: Toxicity in APPsw/PS1 transgenic mouse at 50 mg/kg, po administered every 2 days for 4 weeks. It is filed as organism-based. As to conditions: in vivo.

Active and inactive are the calls of the source. The rule behind the calls is not given here.

Sequence of Advanced glycosylation end product-specific receptor (Homo sapiens) (Q15109 whole entry): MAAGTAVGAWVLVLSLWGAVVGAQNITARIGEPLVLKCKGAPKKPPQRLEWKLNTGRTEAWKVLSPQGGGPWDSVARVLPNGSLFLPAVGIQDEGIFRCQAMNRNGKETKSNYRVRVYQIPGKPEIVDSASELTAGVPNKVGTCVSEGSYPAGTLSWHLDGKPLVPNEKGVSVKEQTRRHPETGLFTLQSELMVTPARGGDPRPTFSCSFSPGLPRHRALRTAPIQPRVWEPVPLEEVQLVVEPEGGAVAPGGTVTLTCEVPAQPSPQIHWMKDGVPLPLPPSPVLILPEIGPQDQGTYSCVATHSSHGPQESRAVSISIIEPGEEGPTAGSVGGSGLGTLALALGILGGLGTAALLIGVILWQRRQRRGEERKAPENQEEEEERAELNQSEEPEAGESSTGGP

Regarding `Clc1ccc(Oc2ccc3nc(-c4ccc(OCCCN5CCN(c6ncccn6)CC5)cc4)oc3c2)cc1`, the viability at 18 h, 10 µM in [1] stood at 25.1%. The solubility entry in [2] is recorded as “Insoluble”. The same compound registered an inhibition in series [3] of 25.1%.

Take `Clc1ccc(Oc2ccc3nc(-c4ccc(OCC5CCN(Cc6ccccc6)CC5)cc4)oc3c2)cc1`: the viability at 18 h, 10 µM in series [1] came out at 82.4%. The solubility result in series [2] was “Insoluble”. This compound also returned an inhibition in series [3] of 5.1%.

For `CC(C)(C)OC(=O)N1CCN(CCCOc2ccc(-c3nc4ccc(Oc5ccc(Cl)cc5)cc4o3)cc2)CC1`, the inhibition at 10 µM in the series on HT-22 [4] worked out at 65%. The result in the series on Mus musculus [5], with Mus musculus [6], in the series on Mus musculus [8] and in the series on Mus musculus [9] was Active. Also, the Activity entry with HT-22 [7] and in the series on Mus musculus [10] was “Non-toxic” in each case. This compound also displayed an inhibition in series [3] of 40%.

Take `Clc1ccc(Oc2ccc3nc(-c4ccc(OCCCN5CCN(c6ccccc6)CC5)cc4)oc3c2)cc1`: the Activity result in the series with HT-22 [7] is recorded as “Non-toxic”. In series [2], the solubility result is listed as “Insoluble”. In addition, the inhibition entry in series [3] was “inactive”.

On to `Clc1ccc(Oc2ccc3nc(-c4ccc(OCCCN5CCC(c6ccccc6)CC5)cc4)oc3c2)cc1`, for which the Activity entry in the series with HT-22 [7] was “Non-toxic”. Besides, the solubility result in series [2] is given as “Insoluble”. The inhibition result in series [3] was “inactive”.
